Assay results: ChEMBL document CHEMBL2311279, “Discovery of a new series of [1,2,4]triazolo[4,3-a]quinoxalines as dual phosphodiesterase 2/phosphodiesterase 10 (PDE2/PDE10) inhibitors” (Bioorg Med Chem Lett, 2013); call rule not given here
One block for each molecule: values may come before it.

Columns and labels:
[1] = molecular target: cGMP-dependent 3',5'-cyclic phosphodiesterase (Homo sapiens, UniProt O00408); assay: Inhibition of human recombinant PDE2A expressed in Sf9 cells by scintillation proximity assay
[2] = Ratio of drug level brain to plasma in Sprague-Dawley rat at 10 mg/kg, sc after 1 hr; assay type: ADME, organism-based; parameters: dose 10 mg/kg, route subcutaneous; conditions: read-out: BPR
Method in brief: (§1)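 Male rats dosed once at 10 mg/kg, subcutaneously or orally. Vehicle was mostly 20% HP-b-CD at pH 4, with some dosing in 0.5% methocel suspension or H2O + tartaric acid. Brain (ng/g) and plasma (ng/mL) were sampled 1 h after dosing, and the brain/plasma ratio was derived from these. Values are geometric means of at least two runs ± SEM.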

[3] = Plasma concentration in Sprague-Dawley rat at 10 mg/kg, sc after 1 hr; assay type: ADME, organism-based; parameters: dose 10 mg/kg, route subcutaneous; method in brief: as §1
[4] = Drug level in Sprague-Dawley rat brain at 10 mg/kg, sc after 1 hr; assay type: ADME, organism-based; parameters: dose 10 mg/kg, route subcutaneous; conditions: read-out: Drug uptake; method in brief: as §1
[5] = Ratio of drug level brain to plasma in Wistar rat at 10 mg/kg, sc after 1 hr; assay type: ADME, organism-based; parameters: dose 10 mg/kg, route subcutaneous; conditions: read-out: BPR; method in brief: as §1
[6] = Plasma concentration in Wistar rat at 10 mg/kg, sc after 1 hr; assay type: ADME, organism-based; parameters: dose 10 mg/kg, route subcutaneous; method in brief: as §1
[7] = Drug level in Wistar rat brain at 10 mg/kg, sc after 1 hr; assay type: ADME, organism-based; parameters: dose 10 mg/kg, route subcutaneous; conditions: read-out: Drug uptake; method in brief: as §1
[8] = Selectivity ratio of IC50 for rat PDE10A to IC50 for human recombinant PDE2A
Method in brief: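 Inhibition of rat PDE10A and human PDE2A enzymes measured in vitro. IC50 values are mean ± SD of at least two experiments unless otherwise specified. The ratio is rat PDE10A IC50 divided by human PDE2A IC50.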

[9] = molecular target: cGMP-inhibited 3',5'-cyclic phosphodiesterase 3B (Homo sapiens, UniProt Q13370); assay: Inhibition of human recombinant PDE3B expressed in Sf9 cells by scintillation proximity assay
[10] = molecular target: Dual 3',5'-cyclic-AMP and -GMP phosphodiesterase 11A (Homo sapiens, UniProt Q9HCR9); assay: Inhibition of human recombinant PDE11A expressed in Sf9 cells by scintillation proximity assay
[11] = molecular target: High affinity cGMP-specific 3',5'-cyclic phosphodiesterase 9A (Homo sapiens, UniProt O76083); assay: Inhibition of human recombinant PDE9A expressed in Sf9 cells by scintillation proximity assay
[12] = molecular target: High affinity 3',5'-cyclic-AMP phosphodiesterase 7A (Homo sapiens, UniProt Q13946); assay: Inhibition of human recombinant PDE7A expressed in Sf9 cells by scintillation proximity assay
Phosphodiesterase 6 = assay: Inhibition of human recombinant PDE6AB expressed in Sf9 cells by scintillation proximity assay
[13] = molecular target: 3',5'-cyclic-AMP phosphodiesterase 4A (Homo sapiens, UniProt P27815); assay: Inhibition of human recombinant PDE4A expressed in Sf9 cells by scintillation proximity assay
[14] = molecular target: cGMP-specific 3',5'-cyclic phosphodiesterase (Homo sapiens, UniProt O76074); assay: Inhibition of human recombinant PDE5A expressed in Sf9 cells by scintillation proximity assay
[15] = molecular target: cGMP-inhibited 3',5'-cyclic phosphodiesterase 3A (Homo sapiens, UniProt Q14432); assay: Inhibition of human recombinant PDE3A expressed in Sf9 cells by scintillation proximity assay
Hippocampus = assay: Drug uptake in Wistar rat hippocampus at 0.03 mg/kg, iv after 2 to 30 mins; assay type: ADME, organism-based; parameters: dose 0.03 mg/kg, route intravenous; conditions: in vivo
Method in brief: (§2)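 Male Wistar rats (180–200 g) received 0.03 mg/kg i.v. and were killed at 2, 5, 10 and 30 min, with 3 rats per time point. Brains were rapidly removed and dissected into striatum, hippocampus and whole cortex. Each region was homogenized by ultrasonic probe in 4 volumes of 75% acetonitrile and centrifuged, then drug was quantified by LC-MS.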

[16] = molecular target: Dual specificity calcium/calmodulin-dependent 3',5'-cyclic nucleotide phosphodiesterase 1B (Homo sapiens, UniProt Q01064); assay: Inhibition of human recombinant PDE1B expressed in Sf9 cells by scintillation proximity assay
Cortex = assay: Drug uptake in Wistar rat cortex at 0.03 mg/kg, iv after 2 to 30 mins; assay type: ADME, organism-based; parameters: dose 0.03 mg/kg, route intravenous; conditions: in vivo; method in brief: as §2
Striatum = assay: Drug uptake in Wistar rat striatum at 0.03 mg/kg, iv after 2 to 30 mins; assay type: ADME, organism-based; parameters: dose 0.03 mg/kg, route intravenous; conditions: in vivo; method in brief: as §2
[17] = Ratio of drug level brain to plasma in Sprague-Dawley rat at 10 mg/kg, po after 1 hr; assay type: ADME, organism-based; parameters: dose 10 mg/kg, route oral; conditions: read-out: BPR; method in brief: as §1
[18] = Plasma concentration in Sprague-Dawley rat at 10 mg/kg, po after 1 hr; assay type: ADME, organism-based; parameters: dose 10 mg/kg, route oral; method in brief: as §1
[19] = Drug level in Sprague-Dawley rat brain at 10 mg/kg, po after 1 hr; assay type: ADME, organism-based; parameters: dose 10 mg/kg, route oral; conditions: read-out: Drug uptake; method in brief: as §1
[20] = Ratio of drug level brain to plasma in Wistar rat at 10 mg/kg, po after 1 hr; assay type: ADME, organism-based; parameters: dose 10 mg/kg, route oral; conditions: read-out: BPR; method in brief: as §1
[21] = Plasma concentration in Wistar rat at 10 mg/kg, po after 1 hr; assay type: ADME, organism-based; parameters: dose 10 mg/kg, route oral; method in brief: as §1
[22] = Drug level in Wistar rat brain at 10 mg/kg, po after 1 hr; assay type: ADME, organism-based; parameters: dose 10 mg/kg, route oral; conditions: read-out: Drug uptake; method in brief: as §1

Chain of cGMP-dependent 3',5'-cyclic phosphodiesterase (O00408 whole entry): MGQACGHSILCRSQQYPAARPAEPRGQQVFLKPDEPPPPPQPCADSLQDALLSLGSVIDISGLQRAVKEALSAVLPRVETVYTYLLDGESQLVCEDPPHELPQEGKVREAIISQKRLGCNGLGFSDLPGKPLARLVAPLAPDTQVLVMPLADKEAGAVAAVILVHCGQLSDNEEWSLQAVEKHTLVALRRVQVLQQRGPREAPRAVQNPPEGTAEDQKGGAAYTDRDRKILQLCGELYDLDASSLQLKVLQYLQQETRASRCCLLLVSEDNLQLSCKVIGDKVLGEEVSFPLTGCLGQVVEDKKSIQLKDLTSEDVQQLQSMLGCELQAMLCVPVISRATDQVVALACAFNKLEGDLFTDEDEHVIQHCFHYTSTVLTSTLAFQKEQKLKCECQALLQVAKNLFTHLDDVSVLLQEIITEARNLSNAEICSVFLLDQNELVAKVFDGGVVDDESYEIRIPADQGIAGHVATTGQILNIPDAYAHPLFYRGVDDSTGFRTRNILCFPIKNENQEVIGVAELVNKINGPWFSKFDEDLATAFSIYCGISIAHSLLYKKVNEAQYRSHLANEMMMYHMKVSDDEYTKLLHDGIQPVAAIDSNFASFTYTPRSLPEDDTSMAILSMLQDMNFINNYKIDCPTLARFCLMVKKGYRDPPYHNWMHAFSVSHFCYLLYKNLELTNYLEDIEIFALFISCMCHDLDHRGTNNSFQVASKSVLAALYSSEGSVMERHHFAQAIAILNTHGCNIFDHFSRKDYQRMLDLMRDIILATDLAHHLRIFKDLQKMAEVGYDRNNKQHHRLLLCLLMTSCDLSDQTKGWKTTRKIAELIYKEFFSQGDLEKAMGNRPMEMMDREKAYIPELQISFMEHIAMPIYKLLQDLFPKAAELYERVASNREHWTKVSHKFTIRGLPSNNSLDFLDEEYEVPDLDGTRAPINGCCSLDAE
Chain of cGMP-inhibited 3',5'-cyclic phosphodiesterase 3A (Q14432 whole entry): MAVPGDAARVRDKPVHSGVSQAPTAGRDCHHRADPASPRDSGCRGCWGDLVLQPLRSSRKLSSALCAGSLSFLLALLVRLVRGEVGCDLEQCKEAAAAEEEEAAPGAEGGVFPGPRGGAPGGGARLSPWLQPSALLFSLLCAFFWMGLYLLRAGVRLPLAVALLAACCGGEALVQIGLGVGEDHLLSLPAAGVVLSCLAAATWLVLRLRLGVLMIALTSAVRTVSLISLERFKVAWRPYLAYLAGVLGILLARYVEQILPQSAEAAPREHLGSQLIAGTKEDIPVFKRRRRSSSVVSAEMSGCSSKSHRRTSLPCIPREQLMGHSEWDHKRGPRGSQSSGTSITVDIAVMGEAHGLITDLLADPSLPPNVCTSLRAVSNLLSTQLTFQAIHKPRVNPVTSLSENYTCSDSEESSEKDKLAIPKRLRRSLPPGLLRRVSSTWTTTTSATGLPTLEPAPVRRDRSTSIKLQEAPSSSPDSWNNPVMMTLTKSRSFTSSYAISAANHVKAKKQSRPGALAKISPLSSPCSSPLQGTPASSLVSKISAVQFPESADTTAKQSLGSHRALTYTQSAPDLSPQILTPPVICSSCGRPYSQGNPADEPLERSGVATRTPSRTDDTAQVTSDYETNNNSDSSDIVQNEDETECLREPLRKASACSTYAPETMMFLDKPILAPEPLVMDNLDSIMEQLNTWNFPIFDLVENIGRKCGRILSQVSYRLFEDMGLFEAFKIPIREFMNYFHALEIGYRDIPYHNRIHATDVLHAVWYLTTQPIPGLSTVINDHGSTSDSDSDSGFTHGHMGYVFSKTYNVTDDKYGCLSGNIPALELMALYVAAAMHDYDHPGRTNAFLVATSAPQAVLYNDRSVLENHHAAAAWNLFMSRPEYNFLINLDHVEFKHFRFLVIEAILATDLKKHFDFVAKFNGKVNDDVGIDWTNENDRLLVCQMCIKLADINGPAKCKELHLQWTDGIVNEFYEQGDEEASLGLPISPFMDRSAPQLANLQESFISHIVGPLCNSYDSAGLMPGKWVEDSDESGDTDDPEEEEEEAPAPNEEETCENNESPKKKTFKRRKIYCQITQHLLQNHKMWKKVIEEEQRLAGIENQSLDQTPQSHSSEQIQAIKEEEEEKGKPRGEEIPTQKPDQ
Chain of High affinity 3',5'-cyclic-AMP phosphodiesterase 7A (Q13946 whole entry): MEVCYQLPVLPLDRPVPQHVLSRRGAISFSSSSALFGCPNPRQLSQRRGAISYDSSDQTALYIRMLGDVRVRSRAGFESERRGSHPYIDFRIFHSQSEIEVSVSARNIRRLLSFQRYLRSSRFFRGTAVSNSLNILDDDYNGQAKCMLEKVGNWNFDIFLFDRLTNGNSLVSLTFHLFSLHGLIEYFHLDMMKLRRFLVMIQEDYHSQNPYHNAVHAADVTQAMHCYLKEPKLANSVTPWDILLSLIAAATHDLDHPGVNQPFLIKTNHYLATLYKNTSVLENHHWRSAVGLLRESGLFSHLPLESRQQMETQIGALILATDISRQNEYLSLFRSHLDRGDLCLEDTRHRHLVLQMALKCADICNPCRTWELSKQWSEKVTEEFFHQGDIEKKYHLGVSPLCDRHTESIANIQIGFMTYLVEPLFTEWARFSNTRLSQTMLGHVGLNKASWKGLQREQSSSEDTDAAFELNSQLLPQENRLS
Chain of High affinity cGMP-specific 3',5'-cyclic phosphodiesterase 9A (O76083 whole entry): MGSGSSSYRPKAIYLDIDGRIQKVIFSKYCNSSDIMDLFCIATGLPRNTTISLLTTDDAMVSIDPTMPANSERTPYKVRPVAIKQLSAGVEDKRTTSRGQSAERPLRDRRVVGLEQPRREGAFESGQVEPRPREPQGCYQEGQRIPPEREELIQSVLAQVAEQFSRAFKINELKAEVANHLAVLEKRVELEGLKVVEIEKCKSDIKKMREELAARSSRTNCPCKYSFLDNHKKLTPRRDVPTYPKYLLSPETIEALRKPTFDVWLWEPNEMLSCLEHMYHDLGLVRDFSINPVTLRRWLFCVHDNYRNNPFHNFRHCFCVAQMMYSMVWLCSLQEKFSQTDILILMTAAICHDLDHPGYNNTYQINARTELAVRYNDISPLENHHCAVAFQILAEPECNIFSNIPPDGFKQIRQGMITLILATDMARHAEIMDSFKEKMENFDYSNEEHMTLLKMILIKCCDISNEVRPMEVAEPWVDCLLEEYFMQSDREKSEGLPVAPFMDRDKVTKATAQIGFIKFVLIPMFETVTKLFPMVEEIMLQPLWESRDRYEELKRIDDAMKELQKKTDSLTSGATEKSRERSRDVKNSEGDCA
Chain of cGMP-inhibited 3',5'-cyclic phosphodiesterase 3B (Q13370 whole entry): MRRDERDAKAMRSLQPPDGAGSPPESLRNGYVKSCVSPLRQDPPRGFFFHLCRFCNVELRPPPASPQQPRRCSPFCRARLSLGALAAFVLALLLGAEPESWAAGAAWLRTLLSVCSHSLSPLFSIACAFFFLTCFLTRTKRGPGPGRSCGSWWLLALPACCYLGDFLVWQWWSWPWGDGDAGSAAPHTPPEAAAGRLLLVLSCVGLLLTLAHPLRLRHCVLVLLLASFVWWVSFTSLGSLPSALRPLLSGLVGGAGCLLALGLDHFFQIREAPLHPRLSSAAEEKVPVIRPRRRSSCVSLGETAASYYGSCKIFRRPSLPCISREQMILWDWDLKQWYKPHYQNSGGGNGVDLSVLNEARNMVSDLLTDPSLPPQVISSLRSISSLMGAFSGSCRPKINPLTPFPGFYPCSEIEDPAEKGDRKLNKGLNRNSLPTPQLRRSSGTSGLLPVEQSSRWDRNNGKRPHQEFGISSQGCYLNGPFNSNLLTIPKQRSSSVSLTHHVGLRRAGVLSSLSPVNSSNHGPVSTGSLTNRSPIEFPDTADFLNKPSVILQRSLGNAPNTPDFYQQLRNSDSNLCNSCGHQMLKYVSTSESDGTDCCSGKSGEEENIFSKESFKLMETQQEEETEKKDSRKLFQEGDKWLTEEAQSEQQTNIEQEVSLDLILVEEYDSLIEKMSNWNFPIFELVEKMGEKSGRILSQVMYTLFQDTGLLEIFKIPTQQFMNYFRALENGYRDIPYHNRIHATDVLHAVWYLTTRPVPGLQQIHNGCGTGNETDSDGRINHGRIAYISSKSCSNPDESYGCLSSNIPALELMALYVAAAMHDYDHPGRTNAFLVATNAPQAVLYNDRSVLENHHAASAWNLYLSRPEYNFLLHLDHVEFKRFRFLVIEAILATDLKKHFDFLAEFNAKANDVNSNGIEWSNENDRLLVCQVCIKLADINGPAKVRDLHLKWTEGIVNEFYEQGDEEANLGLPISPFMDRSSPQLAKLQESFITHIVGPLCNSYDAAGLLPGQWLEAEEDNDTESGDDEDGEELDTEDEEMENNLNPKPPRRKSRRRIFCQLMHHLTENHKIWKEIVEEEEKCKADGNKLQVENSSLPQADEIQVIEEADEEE
Chain of Dual specificity calcium/calmodulin-dependent 3',5'-cyclic nucleotide phosphodiesterase 1B (Q01064 whole entry): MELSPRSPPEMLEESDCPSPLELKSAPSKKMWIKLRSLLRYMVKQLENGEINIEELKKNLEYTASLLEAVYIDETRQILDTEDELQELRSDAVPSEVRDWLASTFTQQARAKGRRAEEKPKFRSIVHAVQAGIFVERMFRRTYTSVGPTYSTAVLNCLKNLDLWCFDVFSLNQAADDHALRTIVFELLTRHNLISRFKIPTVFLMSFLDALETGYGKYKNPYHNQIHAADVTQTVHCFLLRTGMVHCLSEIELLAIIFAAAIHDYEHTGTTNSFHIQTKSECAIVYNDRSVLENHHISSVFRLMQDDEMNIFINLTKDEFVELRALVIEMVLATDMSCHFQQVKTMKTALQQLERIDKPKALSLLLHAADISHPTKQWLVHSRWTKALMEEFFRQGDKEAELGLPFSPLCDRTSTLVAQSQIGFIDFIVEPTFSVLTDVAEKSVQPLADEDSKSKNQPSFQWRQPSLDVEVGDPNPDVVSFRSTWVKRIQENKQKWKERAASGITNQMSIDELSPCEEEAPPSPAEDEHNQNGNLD

IC50 [1]: 0.028 µM
SMILES: CCNC(=O)c1ccc2nc(C)c3nnc(-c4cccnc4OC)n3c2c1

IC50 [1]: 0.0097 µM
SMILES: Cc1nc2ccc(CN3CCC(O)CC3)cc2n2c(-c3ccccc3Cl)nnc12

Kp at 1 h [2]: 0.036
concentration at 1 h [3]: 2800 ng/mL
concentration at 1 h [4]: 98 ng/g
SMILES: CCNC(=O)c1ccc2nc(C)c3nnc(-c4cnccc4C)n3c2c1

Kp at 1 h [2]: 0.73
concentration at 1 h [3]: 845 ng/mL
concentration at 1 h [4]: 628 ng/g
SMILES: CCNCc1ccc2nc(C)c3nnc(-c4ccccc4Cl)n3c2c1

IC50 [1]: 0.0071 µM
SMILES: Cc1nc2ccc(CN3CCN(C)CC3)cc2n2c(-c3ccccc3Cl)nnc12

Kp at 1 h [5]: 0.18
concentration at 1 h [6]: 569 ng/mL
concentration at 1 h [7]: 99 ng/g
SMILES: Cc1nc2ccc(CN3CCCC(CO)C3)cc2n2c(-c3ccccc3Cl)nnc12 (centres undefined)

IC50 [1]: 0.019 µM
SMILES: Cc1nc2ccc(C(=O)N(C)Cc3ccccc3)cc2n2c(-c3ccccc3Cl)nnc12

Kp at 1 h [5]: 0.14
concentration at 1 h [6]: 1070 ng/mL
concentration at 1 h [7]: 143 ng/g
IC50 [1]: 0.0022 µM
SMILES: Cc1nc2ccc(C(=O)NCCN3CCCC3)cc2n2c(-c3ccccc3Cl)nnc12

IC50 [1]: 0.0059 µM
SMILES: CCNC(=O)c1ccc2nc(C)c3nnc(-c4ccccc4OC)n3c2c1

Ratio IC50 [8]: 32
IC50 [1]: 0.00038 µM
SMILES: Cc1nc2ccc(C(=O)NCc3ccccc3)cc2n2c(-c3ccccc3Cl)nnc12

IC50 [9]: > 10 µM
IC50 [10]: > 10 µM
IC50 [11]: > 10 µM
IC50 [12]: 1.91 µM
IC50 (Phosphodiesterase 6): 2.28 µM
IC50 [13]: > 10 µM
IC50 [14]: > 10 µM
IC50 [15]: 7.76 µM
Drug uptake (Hippocampus): Active
IC50 [16]: 4.9 µM
Drug uptake (Cortex): Active
Drug uptake (Striatum): Active
Kp at 1 h [2]: 0.62
concentration at 1 h [3]: 299 ng/mL
concentration at 1 h [4]: 189 ng/g
IC50 [1]: 0.0028 µM
SMILES: Cc1nc2ccc(CN3CCOCC3)cc2n2c(-c3ccccc3Cl)nnc12

Kp at 1 h [17]: 0.034
concentration at 1 h [18]: 467 ng/mL
concentration at 1 h [19]: 16 ng/g
SMILES: CCNC(=O)c1ccc2nc(C)c3nnc(-c4cncc(OC)c4)n3c2c1

Kp at 1 h [5]: 0.034
concentration at 1 h [6]: 2540 ng/mL
concentration at 1 h [7]: 88 ng/g
SMILES: Cc1nc2ccc(C(=O)NCCN3CCOCC3)cc2n2c(-c3ccccc3Cl)nnc12

IC50 [1]: 0.0017 µM
SMILES: Cc1nc2ccc(C(=O)NCCc3ccccc3)cc2n2c(-c3ccccc3Cl)nnc12

IC50 [1]: 0.0044 µM
SMILES: CCOC(=O)c1ccc2nc(C)c3nnc(-c4ccccc4Cl)n3c2c1

IC50 [1]: 0.263 µM
SMILES: CCNC(=O)c1ccc2nc(C)c3nnc(-c4ccccn4)n3c2c1

Kp at 1 h [20]: 0.11
concentration at 1 h [21]: 1880 ng/mL
concentration at 1 h [22]: 185 ng/g
SMILES: CCNC(=O)c1ccc2nc(C)c3nnc(-c4ccccc4Cl)n3c2c1

IC50 [1]: 0.0028 µM
SMILES: CCNC(=O)c1ccc2nc(C)c3nnc(-c4ccccc4F)n3c2c1
